Consider eleven molecules from paper PMC10546487 (Journal of medicinal chemistry, 2022).

Read-outs that look alike come from different tables or passages of the source.

Data set [1] concerns mice. Description: Warm-water tail immersion assay. Type of data set: in vivo, mouse. To be noted: for Antinociception effect (% MPE): 10 mg/kg s.c., 56 °C; for Blockage of the morphine-mediated antinociception: 10 mg/kg s.c. in the presence of morphine (10 mg/kg). The essentials: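 Male Swiss-Webster mice (23–35 g, 7–8 weeks), n = 5 per group. Single test-compound dose of 10 mg/kg given subcutaneously at time 0. Tail-flick latency measured in water at 56 ± 0.1 °C. Saline served as negative control and morphine as positive control. Response expressed as % maximum possible effect, reported as mean ± SD.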

Data set [2] has as its target T1, KOR (Mus musculus, UniProt P33534). Description: Radioligand competition binding assay, KOR. For orientation: Displacement assays read how much labelled ligand stays bound in the presence of the test substance.
Data set [3] has as its target T2, DOR (Mus musculus, UniProt P32300). Description: Radioligand competition binding assay, DOR.
The target of data set [4] is T3, MOR (Mus musculus, UniProt P42866). Description: Radioligand competition binding assay, MOR. To be noted: for Selectivity δ/μ: ratio of Ki values DOR/MOR; for Selectivity κ/μ: ratio of Ki values KOR/MOR.
The nature of data set [5]: Solubility observed during testing. Type of data set: physicochemical. The following applies: during binding/functional testing.
In data set [6] the target is T3, MOR. The data set is described as follows: MOR [35S]-GTPγS functional assay. The data set is classed as biochemical. (In general: GTPγS is a poorly hydrolysed GTP analogue; its binding reports G protein activation.)
Data set [7] in a line: Metabolic stability in rat liver microsomes. The data set is classed as in vitro ADME. (Liver microsomes are vesicles of endoplasmic reticulum, rich in cytochrome P450 enzymes.)
Data set [8] addresses T1, KOR. Description: KOR [35S]GTPγS functional assay. Type of data set: biochemical.
In data set [9] the target is T2, DOR. The data set is described as follows: DOR [35S]GTPγS functional assay. Type of data set: biochemical.
Data set [10] relates to morphine-pelleted mice. The data set is described as follows: Opioid withdrawal study in chronic morphine-pelleted mice. Type of data set: in vivo, mouse.
Data set [11] has as its target hERG potassium channel (Homo sapiens, UniProt Q12809). Description: hERG automated patch-clamp assay in CHO-K1 cells. To be noted: ratio of hERG IC50 values vs NAN.
A short description of data set [12]: Metabolic stability in human liver microsomes. Type of data set: in vitro ADME.
Data set [13] addresses T3, MOR. Description: Calcium flux assay in Gqi5-transfected MOR-CHO cells. Type of data set: cell-based. To be noted: 0.3 nM to 3 μM. The essentials: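 Gqi5 cDNA lipofected into MOR-CHO cells, 4 h at 37 °C/5% CO2, then trypsinized, plated at […] and grown to confluence. At 48 h post-transfection, cells loaded 45 min with fluo-4 AM plus probenecid in HBSS–HEPES–Ca–Mg buffer. Test compound (0.3 nM–3 μM) given for agonist activity; Ca2+ read as RFU peak. Triplicate doses; ≥4 repeats.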

Data set [14] relates to morphine-pelleted mice. The following applies: 50 mg/kg; cited from earlier work.
The target in data set [15] is T1, KOR. The following applies: [35S]GTPγS; cited from earlier work.
For data set [16], the target named is T2, DOR. To be noted: [35S]GTPγS; cited from earlier work.
The target of data set [17] is T3, MOR. To be noted: low MOR-expressing CHO cells and mouse thalamus; cited from earlier work.

The term Ki denotes the dissociation constant of the complex between target and ligand, obtained from inhibition or displacement. Low values mean higher affinity, high ones lower affinity. As for `O=C(N[C@@H]1CC[C@@]2(O)[C@H]3Cc4ccc(O)c5c4[C@@]2(CCN3CC2CC2)[C@H]1O5)c1cccc2c(Cl)c[nH]c12` [Compound 7, 17-Cyclopropylmethyl-3,14β-dihydroxy-4,5α-epoxy-6β-(3-chloro-indole-7-carboxamido)morphinan], the “Antinociception effect (% MPE)” value in data set [1] is “noticeable antinociception”. The results for the Ki in data set [2] and in data set [3] were 0.33 ± 0.05 nM and 4.43 ± 1.06 nM, respectively.
As to `CC(=O)c1c[nH]c2c(C(=O)N[C@@H]3CC[C@@]4(O)[C@H]5Cc6ccc(O)c7c6[C@@]4(CCN5CC4CC4)[C@H]3O7)cccc12` [Compound 11, 17-Cyclopropylmethyl-3,14β-dihydroxy-4,5α-epoxy-6β-(3-acetyl-indole-7-carboxamido)morphinan], in [4], the “Selectivity δ/μ” value is recorded as less than 1.6 and the “Selectivity κ/μ” value is reported as less than 0.3. Moreover, in data set [5], the “Solubility observed in the in vitro assay” value is given as “poor solubility”. Besides, the affinity in data set [3], expressed as Ki, was 81.1 ± 9.98 nM.
As to `Cc1c[nH]c2c(C(=O)N[C@@H]3CC[C@@]4(O)[C@H]5Cc6ccc(O)c7c6[C@@]4(CCN5CC4CC4)[C@H]3O7)cccc12` [Compound 13, 17-Cyclopropylmethyl-3,14β-dihydroxy-4,5α-epoxy-6β-(3-methyl-indole-7-carboxamido)morphinan], the “Antinociception effect (% MPE)” value in data set [1] is “noticeable antinociception”. Further, in data set [4], the “Selectivity δ/μ” value worked out at 61.3 and the “Selectivity κ/μ” value came to 2.2. Affinity in data set [3] was put at a Ki of 27.9 ± 5.93 nM.
As usually defined, the EC50 is the concentration giving half of the maximal effect. Turning to `O=C(N[C@@H]1CC[C@@]2(O)[C@H]3Cc4ccc(O)c5c4[C@@]2(CCN3CC2CC2)[C@H]1O5)c1cccc2c(C3CCCC3)c[nH]c12` [Compound 15, 17-Cyclopropylmethyl-3,14β-dihydroxy-4,5α-epoxy-6β-(3-cyclo-pentyl-indole-7-carboxamido)morphinan], the EC50 in data set [6] came to 2.28 ± 0.59 nM. In addition, affinity in data set [3] was put at a Ki of 9.88 ± 1.13 nM.
With `O=C(N[C@H]1CC[C@@]2(O)[C@H]3Cc4ccc(O)c5c4[C@@]2(CCN3CC2CC2)[C@H]1O5)c1cccc2cc(Br)[nH]c12` [Compound 18, 17-Cyclopropylmethyl-3,14β-dihydroxy-4,5α-epoxy-6α-(2-bromo-indole-7-carboxamido)morphinan], the “Blockage of the morphine-mediated antinociception” value in data set [1] is reported as “different degrees of inhibition of morphine’s antinociceptive effect”. For the same molecule, the EC50 in data set [6] was determined as 2.36 ± 0.7 nM. The affinity in [3], expressed as Ki, was 6.73 ± 1 nM.
As a reminder, the CLint scaled is the capacity of the preparation to metabolise the compound, expressed as a volume cleared per time. Read a low CLint scaled as greater metabolic stability. `Cc1cc2cccc(C(=O)N[C@H]3CC[C@@]4(O)[C@H]5Cc6ccc(O)c7c6[C@@]4(CCN5CC4CC4)[C@H]3O7)c2[nH]1.Cl` [Compound 21, 17-Cyclopropylmethyl-3,14β-dihydroxy-4,5α-epoxy-6α-(2-methyl-indole-7-carboxamido)morphinan]: in [1], the “Blockage of the morphine-mediated antinociception” value is “different degrees of inhibition of morphine’s antinociceptive effect”. Also, the CLint scaled in data set [7] and in data set [12] was less than 2.31 L/h/kg each time. The “Selectivity δ/μ” value in data set [4] was 27.3. In addition, the concentration giving a half-maximal response (EC50) in [8] (KOR EC50 (nM), mean ± SEM) is 6.65 ± 0.78 nM; in data set [9] (DOR EC50 (nM), mean ± SEM) it was 4.99 ± 0.21 nM. Moreover, in [8] (relative to KOR full agonist U50,488H), the “KOR Emax(% max of U50,488H)” value was determined as 48.28 ± 1.45%. In addition, the “DOR Emax(% max of SNC80)” value in [9] (relative to DOR full agonist SNC80) was 76.82 ± 4.82%. Besides, the Jumps entry in [10] (40 mg/kg, vs 1 mg/kg naloxone) is listed as “not significantly different from those at 1 mg/kg naloxone”. In data set [10] (all doses up to 80 mg/kg, vs 1 mg/kg naloxone), the Paw tremors result is on record as “significantly fewer paw tremors”. Further, the Wet-dog shakes entry in data set [10] (all the doses tested, vs 1 mg/kg naloxone) was “did not precipitate more wet-dog shakes”. Besides, the “Improvement of hERG profile in comparison to NAN (fold)” value in data set [11] is “seven-fold”. In data set [3], this molecule returned a Ki of 16 ± 1.09 nM. Besides, the “Agonist activity to increase the intracellular calcium concentration” value in data set [13] is given as “no obvious agonist activity”.
For the molecule `CC(=O)c1c[nH]c2c(C(=O)N[C@H]3CC[C@@]4(O)[C@H]5Cc6ccc(O)c7c6[C@@]4(CCN5CC4CC4)[C@H]3O7)cccc12` [Compound 28, 17-Cyclopropylmethyl-3,14β-dihydroxy-4,5α-epoxy-6α-(3-acetyl-indole-7-carboxamido)morphinan], the figures for the Ki in [2] and in data set [3] were 6.39 ± 1.07 nM and 10.9 ± 1.58 nM, respectively.
`O=C(N[C@H]1CC[C@@]2(O)[C@H]3Cc4ccc(O)c5c4[C@@]2(CCN3CC2CC2)[C@H]1O5)c1cccc2cc[nH]c12` [NAN, 17-cyclopropylmethyl-3,14β-dihydroxy-4,5α-epoxy-6α-(indole-7-carboxamido)morphinan]: in [14], the Paw tremors result was “seemingly more paw tremors”; the “Wet-dog shakes and jumps” value is “did not induce significant wet-dog shakes and jumps”. In addition, in data set [15], the “KOR Emax(% max of U50,488H)” value is on record as 73.90 ± 3.69%. For the same molecule, in data set [16], the “DOR Emax(% max of SNC80)” value is 26.67 ± 1.17%.
As for `O=C(N[C@@H]1CC[C@@]2(O)[C@H]3Cc4ccc(O)c5c4[C@@]2(CCN3CC2CC2)[C@H]1O5)c1ccncc1` [NAP, 17-Cyclopropylmethyl-3,14β-dihydroxy-4,5α-epoxy-6β-[(4′-pyridyl)carboxamido]morphinan], in data set [17], the “Shift of DAMGO concentration effect curve” value is “parallel rightward shift in the concentration effect curve of MOR full agonist DAMGO”.
Regarding `O=C(N[C@H]1CC[C@@]2(O)[C@H]3Cc4ccc(O)c5c4[C@@]2(CCN3CC2CC2)[C@H]1O5)c1cc2ccccc2cn1` [NAQ, 17-cyclopropylmethyl-3,14β-dihydroxy-4,5α-epoxy-6α-(isoquinoline-3-carboxamido)-morphinan], the “Shift of DAMGO concentration effect curve” value in data set [17] is “parallel rightward shift in the concentration effect curve of MOR full agonist DAMGO”.
`C=CCN1CC[C@]23c4c5ccc(O)c4O[C@H]2C(=O)CC[C@@]3(O)[C@H]1C5` [NLX, naloxone, reference compound]: in [10] (1 mg/kg s.c.), the Withdrawal symptoms result was “induced significant withdrawal symptoms”.
